In assay [1] the target is Cannabinoid receptor 1 (Homo sapiens) (UniProt P21554). In words: Antagonist activity at CB1 receptor expressed in HEK293 cells assessed as blockade of secreted alkaline phosphatase activity at 1 uM after 6 hrs relative to control. The assay is classed as functional, cell-based. The method in brief: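 HEK-293 cells transfected with 5 μg pCRE-SeAP plus 1 μg Flag-tagged CB₁ or CB₂ receptor, 30,000 cells/well, serum-starved 16–18 h. Stimulated 6 h in serum-free medium with 10 μM forskolin and 100 nM agonist, without or with 1 μM test peptide. Supernatant diluted in pH 7.2 buffer, heated 65°C 20 min, then CSPD chemiluminescence read. Mean ± SEM, n = 6.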
Chain of Cannabinoid receptor 1 (Homo sapiens) (P21554 whole entry): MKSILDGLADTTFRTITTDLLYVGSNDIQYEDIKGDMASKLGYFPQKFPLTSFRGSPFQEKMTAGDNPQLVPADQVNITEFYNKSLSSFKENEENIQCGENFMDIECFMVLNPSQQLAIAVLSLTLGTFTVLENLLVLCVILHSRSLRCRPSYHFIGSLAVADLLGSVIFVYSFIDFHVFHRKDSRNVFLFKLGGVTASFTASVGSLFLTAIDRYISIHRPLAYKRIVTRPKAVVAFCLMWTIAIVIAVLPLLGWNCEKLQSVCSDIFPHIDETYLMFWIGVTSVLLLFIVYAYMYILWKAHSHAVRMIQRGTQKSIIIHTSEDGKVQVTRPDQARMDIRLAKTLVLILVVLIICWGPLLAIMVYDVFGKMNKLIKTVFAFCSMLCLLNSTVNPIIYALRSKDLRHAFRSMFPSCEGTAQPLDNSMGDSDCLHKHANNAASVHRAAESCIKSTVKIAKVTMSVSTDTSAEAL

In assay [2] the target is Delta-type opioid receptor (Homo sapiens) (UniProt P41143). In words: Antagonist activity at delta opioid receptor expressed in HEK293 cells assessed as blockade of deltorphin 2-mediated decrease in secreted alkaline phosphatase activity at 1 uM after 6 hrs relative to control. The assay is classed as functional, cell-based. Put shortly:
(§1)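 HEK-293 cells transiently co-transfected with pCRE-SeAP and a Flag-tagged receptor, 30,000 cells/well on poly-L-lysine. They were serum-starved 16–18 h, then exposed 6 h in serum-free medium to 10 μM forskolin (omitted for β2) plus the receptor agonist (100 nM), with or without peptide (1 μM). Heat-treated supernatant SeAP was read by CSPD chemiluminescence. Mean ± SEM, n = 6.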

For assay [3], the target named is Mu-type opioid receptor (Homo sapiens) (UniProt P35372). In words: Antagonist activity at mu opioid receptor expressed in HEK293 cells assessed as blockade of secreted alkaline phosphatase activity at 1 uM after 6 hrs relative to control. The assay is classed as functional, cell-based. Put shortly:
as §1

The target of assay [4] is T1, Alpha-2A adrenergic receptor (Homo sapiens) (UniProt P08913).
T1 sequence (whole entry): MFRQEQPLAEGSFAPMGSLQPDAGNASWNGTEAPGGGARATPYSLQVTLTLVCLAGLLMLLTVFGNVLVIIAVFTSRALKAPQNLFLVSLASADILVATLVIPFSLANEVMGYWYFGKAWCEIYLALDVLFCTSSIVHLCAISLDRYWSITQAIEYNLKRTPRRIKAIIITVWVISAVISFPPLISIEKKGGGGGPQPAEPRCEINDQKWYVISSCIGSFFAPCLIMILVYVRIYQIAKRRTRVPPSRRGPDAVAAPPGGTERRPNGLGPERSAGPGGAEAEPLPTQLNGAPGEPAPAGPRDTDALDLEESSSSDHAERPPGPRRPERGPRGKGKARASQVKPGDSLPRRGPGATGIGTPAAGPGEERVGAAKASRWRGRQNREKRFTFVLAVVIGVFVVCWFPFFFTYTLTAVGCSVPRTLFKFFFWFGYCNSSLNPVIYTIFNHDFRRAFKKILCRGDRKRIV
The experiment in a line: Antagonist activity at alpha2A adrenergic receptor expressed in SKNSH cells assessed as blockade of clonidine-induced increase in antibody recognition at 100 nM by ELISA relative to control. Details: scale not given: the % may be the effect or the level left. The assay is classed as functional, cell-based.

Assay [5] has as its target Cannabinoid receptor 2 (Homo sapiens) (UniProt P34972). In words: Antagonist activity at CB2 receptor expressed in SKNSH cells at 100 nM by ELISA relative to control. The format is functional, cell-based. Details: scale not given: the % may be the effect or the level left. A general note: ELISA stands for enzyme-linked immunosorbent assay.
In the next assay the test system is Mus musculus. In words: Effect on motor coordination in C57BL/6 mouse at […], ip after 1 hrs. The assay is classed as functional, organism-based.
Assay [6] addresses T2, B2 bradykinin receptor (Homo sapiens) (UniProt P30411).
T2 sequence (whole entry): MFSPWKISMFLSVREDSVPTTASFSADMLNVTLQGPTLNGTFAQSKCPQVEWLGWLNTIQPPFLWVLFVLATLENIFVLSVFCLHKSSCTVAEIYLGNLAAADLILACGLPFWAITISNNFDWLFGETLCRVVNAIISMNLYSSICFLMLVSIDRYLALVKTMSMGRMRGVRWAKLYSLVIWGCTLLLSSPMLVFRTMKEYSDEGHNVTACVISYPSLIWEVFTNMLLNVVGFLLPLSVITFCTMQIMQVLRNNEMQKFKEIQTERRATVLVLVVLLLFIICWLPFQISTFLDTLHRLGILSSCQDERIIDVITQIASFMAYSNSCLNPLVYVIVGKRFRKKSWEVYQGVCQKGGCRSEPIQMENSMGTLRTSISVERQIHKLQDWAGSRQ
The experiment in a line: Antagonist activity at B2 bradykinin receptor expressed in SKNSH cells at 100 nM by ELISA. The assay is classed as functional, cell-based. Details: scale not given: the % may be the effect or the level left.

Assay [7] addresses T2, B2 bradykinin receptor (Homo sapiens). In words: Antagonist activity at B2 bradykinin receptor expressed in SKNSH cells assessed as blockade of bradykinin-induced increase in antibody recognition at 100 nM by ELISA. Details: scale not given: the % may be the effect or the level left. The assay is classed as functional, cell-based.
The next assay has as its target Cannabinoid receptor 1 (Rattus norvegicus, UniProt P20272). In words: Displacement of [3H]SR141716 from Long-Evans rat striatal membrane CB1 receptor. In general terms: Displacement assays read how much labelled ligand stays bound in the presence of the test substance.
Assay [8] deals with T3, Type-1 angiotensin II receptor (Homo sapiens) (UniProt P30556).
T3 sequence (whole entry): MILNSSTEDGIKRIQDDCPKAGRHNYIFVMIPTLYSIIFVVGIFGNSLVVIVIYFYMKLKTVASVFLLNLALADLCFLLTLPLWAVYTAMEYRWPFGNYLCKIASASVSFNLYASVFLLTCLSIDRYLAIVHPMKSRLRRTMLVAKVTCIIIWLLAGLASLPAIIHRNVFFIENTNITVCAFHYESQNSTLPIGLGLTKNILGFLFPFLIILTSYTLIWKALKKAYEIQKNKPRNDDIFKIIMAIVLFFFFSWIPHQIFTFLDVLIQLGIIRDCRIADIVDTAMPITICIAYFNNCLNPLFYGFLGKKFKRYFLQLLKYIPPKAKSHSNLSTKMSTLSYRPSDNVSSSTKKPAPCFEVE
The experiment in a line: Antagonist activity at AT1 angiotensin receptor expressed in SKNSH cells at 100 nM by ELISA relative to control. Details: scale not given: the % may be the effect or the level left. The assay is classed as functional, cell-based.

In assay [9] the target is Delta-type opioid receptor (Homo sapiens) (UniProt P41143). The experiment in a line: Antagonist activity at delta opioid receptor expressed in SKNSH cells assessed as blockade of deltorphin 2-induced increase in antibody recognition at 100 nM by ELISA relative to control. The assay is classed as functional, cell-based. Details: scale not given: the % may be the effect or the level left.
Chain of Delta-type opioid receptor (Homo sapiens) (P41143 whole entry): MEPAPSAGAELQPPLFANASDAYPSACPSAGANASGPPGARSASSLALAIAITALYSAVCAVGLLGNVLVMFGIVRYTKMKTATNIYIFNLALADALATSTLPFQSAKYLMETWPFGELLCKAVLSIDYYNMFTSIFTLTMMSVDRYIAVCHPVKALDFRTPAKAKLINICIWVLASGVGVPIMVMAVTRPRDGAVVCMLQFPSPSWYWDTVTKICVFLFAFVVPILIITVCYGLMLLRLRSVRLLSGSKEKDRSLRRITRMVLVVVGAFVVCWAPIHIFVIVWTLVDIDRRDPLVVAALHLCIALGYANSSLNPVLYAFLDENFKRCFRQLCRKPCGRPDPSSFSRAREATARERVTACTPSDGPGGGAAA

Assay [10] concerns the target T1, Alpha-2A adrenergic receptor (Homo sapiens). The experiment in a line: Antagonist activity at alpha2A adrenergic receptor expressed in SKNSH cells at 100 nM by ELISA relative to control. Details: scale not given: the % may be the effect or the level left. The assay is classed as functional, cell-based.
Assay [11] concerns the target Mu-type opioid receptor (Homo sapiens) (UniProt P35372). In words: Antagonist activity at mu opioid receptor expressed in SKNSH cells assessed as blockade of DAMGO-induced increase in antibody recognition at 100 nM by ELISA relative to control. The format is functional, cell-based. Details: scale not given: the % may be the effect or the level left.
The target of assay [12] is Cannabinoid receptor 1 (Homo sapiens) (UniProt P21554). In words: Antagonist activity at CB1 receptor expressed in Neuro 2A cells assessed as blockade of Hu210-mediated decrease in secreted alkaline phosphatase activity at 1 uM. The assay is classed as functional, cell-based. The method in brief:
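Neuro 2A cells co-expressing pCRE-SeAP and CB1 were serum-starved 16–18 h, then given 10 μM forskolin plus 100 nM Hu-210, with or without 1 μM peptide, for 6 h without serum. Secreted alkaline phosphatase in heat-treated supernatant was measured by CSPD luminescence. Mean ± SEM of sextuplicates, n = 2.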

Each structure is given as a SMILES string. Active and inactive are the calls of the source. The calls are words filed in the database; no cut-off is given here.

Chain of Mu-type opioid receptor (Homo sapiens) (P35372 whole entry): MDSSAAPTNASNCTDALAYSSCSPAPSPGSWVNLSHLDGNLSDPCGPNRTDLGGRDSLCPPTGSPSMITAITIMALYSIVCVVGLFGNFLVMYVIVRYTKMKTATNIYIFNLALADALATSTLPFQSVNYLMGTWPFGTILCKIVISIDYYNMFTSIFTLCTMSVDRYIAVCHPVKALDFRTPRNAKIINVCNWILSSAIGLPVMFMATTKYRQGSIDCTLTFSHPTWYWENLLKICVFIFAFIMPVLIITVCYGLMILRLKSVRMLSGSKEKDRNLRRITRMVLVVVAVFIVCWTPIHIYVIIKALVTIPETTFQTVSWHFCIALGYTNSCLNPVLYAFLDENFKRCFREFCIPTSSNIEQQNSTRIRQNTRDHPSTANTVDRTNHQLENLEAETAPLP
Chain of Cannabinoid receptor 1 (P20272 whole entry): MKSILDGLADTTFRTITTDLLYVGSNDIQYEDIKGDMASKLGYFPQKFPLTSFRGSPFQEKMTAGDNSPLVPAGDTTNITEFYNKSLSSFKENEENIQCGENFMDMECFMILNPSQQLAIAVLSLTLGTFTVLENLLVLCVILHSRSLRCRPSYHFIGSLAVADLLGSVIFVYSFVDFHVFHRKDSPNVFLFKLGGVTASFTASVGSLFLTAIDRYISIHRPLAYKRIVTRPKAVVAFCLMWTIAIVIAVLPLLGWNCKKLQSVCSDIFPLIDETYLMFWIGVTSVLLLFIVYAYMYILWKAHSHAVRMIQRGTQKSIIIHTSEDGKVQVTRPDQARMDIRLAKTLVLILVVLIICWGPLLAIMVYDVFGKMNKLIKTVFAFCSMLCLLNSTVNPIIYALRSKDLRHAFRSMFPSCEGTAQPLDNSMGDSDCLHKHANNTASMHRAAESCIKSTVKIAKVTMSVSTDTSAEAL
Chain of Cannabinoid receptor 2 (Homo sapiens) (P34972 whole entry): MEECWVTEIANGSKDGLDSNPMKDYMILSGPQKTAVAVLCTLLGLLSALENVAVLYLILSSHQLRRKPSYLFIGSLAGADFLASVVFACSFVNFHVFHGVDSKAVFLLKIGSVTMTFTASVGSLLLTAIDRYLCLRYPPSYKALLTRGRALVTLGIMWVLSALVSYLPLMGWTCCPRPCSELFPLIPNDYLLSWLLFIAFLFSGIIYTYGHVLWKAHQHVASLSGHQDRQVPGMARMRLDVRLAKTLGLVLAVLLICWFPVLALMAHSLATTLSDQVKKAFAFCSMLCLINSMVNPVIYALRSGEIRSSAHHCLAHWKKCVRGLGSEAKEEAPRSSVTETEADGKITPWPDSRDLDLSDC

The term EC50 denotes the concentration at which the effect is half-maximal. For `CC(C)C[C@H](NC(=O)[C@H](Cc1ccccc1)NC(=O)[C@H](CCCCN)NC(=O)[C@H](Cc1ccccc1)NC(=O)[C@H](CC(N)=O)NC(=O)[C@@H](NC(=O)[C@@H]1CCCN1)C(C)C)C(=O)N[C@@H](CO)C(=O)N[C@@H](Cc1cnc[nH]1)C(=O)O` [HEMOPRESSIN], the Activity in assay [1] came out at 1.15; in assay [2], 0.59; in assay [3] it was 0.98; in [4], 130%; in assay [5] it was 103%; in [6] it was 103%. For the same compound, the Activity in [7] was 149%; in [8], 110%; in [9], 131%; in [10], 103%; in [11], 141%. For the same compound, the outcome in the assay on Mus musculus was inactive. In addition, on Cannabinoid receptor 1, a half-maximal effect (EC50) was put at 0.35 nM. The result in [12] was Active.

The values above are taken from ChEMBL document CHEMBL1156534, “Hemopressin is an inverse agonist of CB1 cannabinoid receptors” (Proc Natl Acad Sci U S A, 2007).
